Data taken from ChEMBL document CHEMBL1138355, “Amine-guanidine switch: a promising approach to improve DNA binding and antiproliferative activities” (J Med Chem, 2007).
pIC50: −log10 of the molar value. Activity calls are given as the source filed them. The rule behind the calls is not given here.

Legend:
BT-474 [1] = assay: Antiproliferative activity against human BT474 cells after 72 hrs; format: functional, cell-based; conditions: BT-474, 72 h
PC-3 = assay: Antiproliferative activity against human PC3 cells after 72 hrs; format: functional, cell-based; conditions: PC-3, 72 h
HT-29 = assay: Antiproliferative activity against human HT29 cells after 72 hrs; format: functional, cell-based; conditions: HT-29, 72 h
Outline: (§1)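 Cells grown in DMEM with 10% calf serum and 1 mM pyruvate, seeded at 5000 cells/well, left 24 h, then given increasing concentrations from DMSO stock in triplicate (DMSO-only controls) for 72 h. CellTiter 96 aqueous one-solution reagent added for 3 h at 37 °C, A540 read. IC50 taken as the concentration halving cell number versus controls, from triplicate means.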

DNA [2] = assay: Binding affinity to calf […] DNA assessed as thermal stability in cacodylate buffer containing 0.1 M NaCl at 12 uM; format: nucleic-acid assay
LNCaP = assay: Antiproliferative activity against human LnCAP cells after 72 hrs; format: functional, cell-based
DNA [3] = assay: Binding affinity to calf thymus DNA assessed as thermal stability in BPE buffer at 2 uM; format: nucleic-acid assay; conditions: Bos taurus
T47D = assay: Antiproliferative activity against human T47D cells after 72 hrs; format: functional, cell-based; outline: as §1
SK-BR-3 = assay: Antiproliferative activity against human SKBR3 cells after 72 hrs; format: functional, cell-based; conditions: SK-BR-3, 72 h; outline: as §1
DNA [4] = assay: Binding affinity to calf […] DNA assessed as thermal stability in cacodylate buffer at 12 uM; format: nucleic-acid assay
Caspase-7 (Homo sapiens) = molecular target: T1, Caspase-7 (Homo sapiens) (UniProt P55210); assay: Increase in caspase 7 activation in human SKBR3 cells at 20 uM after 24 hrs; format: cell-based; conditions: SK-BR-3
T1 sequence (whole entry): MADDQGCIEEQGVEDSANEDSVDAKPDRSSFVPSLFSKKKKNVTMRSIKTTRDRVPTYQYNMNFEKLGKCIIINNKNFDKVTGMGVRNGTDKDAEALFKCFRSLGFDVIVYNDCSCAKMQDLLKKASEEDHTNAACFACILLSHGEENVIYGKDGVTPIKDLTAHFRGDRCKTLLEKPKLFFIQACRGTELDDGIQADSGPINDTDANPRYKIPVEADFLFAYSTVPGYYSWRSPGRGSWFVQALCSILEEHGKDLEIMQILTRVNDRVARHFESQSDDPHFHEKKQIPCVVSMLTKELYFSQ
Outline: (§2)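 SKBR3 cells seeded at 10^4 per well and exposed to compounds at 20 µM for 24 h. Controls run with and without 0.2% DMSO. Caspase-3/7 activity measured in homogeneous lysates with Caspase-Glo 3/7 reagent as luciferase luminescence.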

Caspase-3 (Homo sapiens) = molecular target: T2, Caspase-3 (Homo sapiens) (UniProt P42574); assay: Increase in caspase 3 activation in human SKBR3 cells at 20 uM after 24 hrs; format: cell-based; conditions: SK-BR-3; outline: as §2
T2 sequence (whole entry): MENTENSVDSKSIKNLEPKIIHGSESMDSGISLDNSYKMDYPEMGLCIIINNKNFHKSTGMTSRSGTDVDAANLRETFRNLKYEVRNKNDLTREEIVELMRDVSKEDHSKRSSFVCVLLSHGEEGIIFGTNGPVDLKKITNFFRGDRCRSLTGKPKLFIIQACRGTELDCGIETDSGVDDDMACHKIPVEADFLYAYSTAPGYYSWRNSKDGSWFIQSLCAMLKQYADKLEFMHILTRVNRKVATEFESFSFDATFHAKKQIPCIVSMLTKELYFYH

BT-474 [5] = assay: Antitumor activity against human BT474 cells xenografted gamma C null NOG/SCID mouse assessed as reduction in tumor volume at 20 mg/kg, ip after 44 days; format: functional; set-up: scale not given: the % may be the effect or the level left; conditions: route intraperitoneal
Outline: (§3)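 5 × 10^6 BT474 cells in Matrigel injected subcutaneously into the mammary gland of NOG/SCID mice. Once xenografts were established (10–15 days), mice got intraperitoneal doses in 0.9% NaCl every 3 days; controls got vehicle on the same schedule. Tumours measured by caliper, volume = 0.52(length × width²), five mice per group, percent volume change at day 44.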

BT-474 [6] = assay: Antitumor activity against human BT474 cells xenografted in gamma C null NOG/SCID mouse assessed as reduction in tumor volume at 60 mg/kg, ip after 44 days; format: functional; set-up: scale not given: the % may be the effect or the level left; conditions: route intraperitoneal; outline: as §3

Structure (SMILES)	pIC50 (BT-474 [1])	pIC50 (PC-3)	pIC50 (HT-29)	ΔTm (DNA [2])	pIC50 (LNCaP)	ΔTm (DNA [3])	pIC50 (T47D)	pIC50 (SK-BR-3)	ΔTm (DNA [4])	Activity (Caspase-7 (Homo sapiens))	Activity (Caspase-3 (Homo sapiens))	Activity (BT-474 [5])	Activity (BT-474 [6])	Tm (DNA [3])
N=C(N)NCCCCNCc1c2ccccc2cc2ccccc12	4.84	4.86	4.10	9 °C	4.55	15.1 °C	4.51	5.64	28.1 °C	–	–	–	–	–
NCc1ccc2ccc3cccc4ccc1c2c34	–	–	–	3 °C	–	5 °C	–	4.92	15 °C	–	–	–	–	–
NCc1cccs1	–	–	–	0 °C	–	0.1 °C	–	< 4.40	0 °C	–	–	–	–	–
N=C(N)NCc1cccs1	4.02	< 4.00	< 4.00	0 °C	4.19	0.1 °C	4.07	< 4.40	0 °C	–	–	–	–	–
N=C(N)NCc1c2ccccc2cc2ccccc12	4.72	5.00	< 4.00	4 °C	5.46	6.1 °C	4.53	5.72	15 °C	Active	Active	–	–	–
N=C(N)NCc1ccccc1	4.32	< 4.00	< 4.00	0 °C	4.36	0.1 °C	4.08	< 4.40	0.1 °C	inactive	inactive	–	–	–
N=C(N)NCCCCNCc1ccc2ccc3cccc4ccc1c2c34	4.79	5.10	4.51	12 °C	5.03	–	5.66	5.72	34.2 °C	Active	Active	32%	73%	> 100 °C
CN1CCN(c2ccc3[nH]c(-c4ccc5[nH]c(-c6ccc(O)cc6)nc5c4)nc3c2)CC1	–	–	–	12 °C	–	9 °C	–	–	25.1 °C	–	–	–	–	–
N=C(N)NCCCNCCCCNCCCNCc1ccc2ccc3cccc4ccc1c2c34	4.46	–	–	16 °C	–	–	5.10	4.60	39.1 °C	inactive	inactive	–	–	> 100 °C
NCc1c2ccccc2cc2ccccc12	–	–	–	1 °C	–	3 °C	–	4.59	9 °C	inactive	inactive	–	–	–
N=C(N)NCc1ccc2c(c1)Cc1ccccc1-2	4.72	4.62	4.49	0 °C	4.56	0 °C	5.16	4.80	1 °C	–	–	–	–	–
NCCCCNCc1c2ccccc2cc2ccccc12	–	–	–	8 °C	–	13.1 °C	–	5.48	26 °C	–	–	–	–	–
NCc1ccccc1 [BENZYLAMINE]	–	–	–	0 °C	–	0 °C	–	< 4.40	0.1 °C	inactive	inactive	–	–	–
N=C(N)NCCCCCCNCc1ccc2ccc3cccc4ccc1c2c34	4.53	–	–	12 °C	–	–	5.66	5.32	34.1 °C	–	–	–	–	> 100 °C
NCc1ccc2c(c1)Cc1ccccc1-2	–	–	–	0 °C	–	1 °C	–	< 4.40	0.1 °C	inactive	inactive	–	–	–
NCCCCNCc1ccc2ccc3cccc4ccc1c2c34	–	–	–	10 °C	–	20.2 °C	–	5.38	32.1 °C	–	–	–	–	–
N=C(N)NCc1ccc2ccc3cccc4ccc1c2c34	4.47	4.36	4.40	6 °C	4.03	8.1 °C	4.36	4.96	19 °C	–	–	–	–	–
CCBr	–	–	–	5 °C	–	8.1 °C	–	–	21 °C	–	–	–	–	–
